Experimental data as given in paper PMC11070865 (Heliyon, 2024).
≈ marks a conversion by molar mass, not a printed value. Read-outs that look alike come from different tables or passages of the source.

Columns and labels:
[1] = tested on: KATO-III cell line; test: Cell viability by MTT assay, KATO-III; assay type: cell-based; details: for IC50: Homo sapiens, KATO III, read-out: IC50 on KATO-III
[2] = tested on: WI-38 normal lung fibroblast cell line; test: Cell viability by MTT assay, WI-38; assay type: cell-based; details: Homo sapiens, read-out: IC50 on WI-38
[3] = tested on: KATO-III cells; test: Programmed cell death, annexin V/PI flow cytometry; assay type: cell-based; details: for Q2 late apoptotic cells (annexin V+ PI+): 72 h
[4] = tested on: KATO-III cells; test: Cell cycle arrest analysis, PI flow cytometry; assay type: cell-based; details: MF 7.5, 15 and 30 μg/mL, from 24 h exposure onwards, P < 0.01
Outline: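 KATO-III cells at 5 × 10⁵ per well in 6-well plates were exposed to test compound (0, 7.5, 15 and 30 μg/mL final) or 1 % (v/v) DMSO for 24, 48 and 72 h (37 °C, 5 % CO₂). Cells were trypsinized and washed in cold PBS, then fixed in 70 % ethanol on ice for 30 min. They were treated with RNase A (100 μg/mL, 30 min, 37 °C) and stained with PI (50 μg/mL). Flow cytometry recorded 10,000 events per sample, in triplicate.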

[5] = tested on: KATO-III cells; test: Cell imaging; assay type: cell-based
Outline: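 KATO-III cells at 5 × 10⁵ per well in 6-well plates were left for 16 h, then given test compound (7.5, 15 or 30 μg/mL), doxorubicin (1.14 μg/mL) or 1 % (v/v) DMSO for 24, 48 and 72 h. Culture was at 37 °C, 5 % CO₂, humidified. Morphology was viewed by light microscopy with camera imaging at 100× and 200×.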

[6] = tested on: COX2; test: RT-qPCR transcript expression, COX2; assay type: cell-based; details: KATO-III, MF 30 μg/mL or doxorubicin 1.14 μg/mL
[7] = tested on: NFkB; test: RT-qPCR transcript expression, NFkB; assay type: cell-based; details: KATO-III, MF 30 μg/mL or doxorubicin 1.14 μg/mL
[8] = tested on: CASP3; test: RT-qPCR transcript expression, CASP3; assay type: cell-based; details: KATO-III, MF 30 μg/mL or doxorubicin 1.14 μg/mL
[9] = tested on: CASP7; test: RT-qPCR transcript expression, CASP7; assay type: cell-based; details: KATO-III, MF 30 μg/mL or doxorubicin 1.14 μg/mL
[10] = tested on: CTSB; test: RT-qPCR transcript expression, CTSB; assay type: cell-based; details: KATO-III, MF 30 μg/mL
[11] = tested on: BCL-2; test: RT-qPCR transcript expression, BCL-2; assay type: cell-based; details: KATO-III, 48 h (doxorubicin: from 48 h onwards); MF 30 μg/mL or doxorubicin 1.14 μg/mL
[12] = tested on: LU-1 lung cancer cell line; details: MF from Lisotrigona furua propolis; cited from earlier work
[13] = tested on: MCF-7 breast cancer cell line; details: MF from Lisotrigona furua propolis; cited from earlier work
[14] = tested on: Caco-2, KB, SK-MEL-28 and HN30 cancer cells; details: SK-MEL-28, HN30; cited from earlier work
[15] = tested on: NCI-N87 gastric cancer cells; details: at 200 μg/mL; cited from earlier work
[16] = tested on: human gastric adenocarcinoma cell line (AGS cells); details: read-out: IC50 against AGS cells; cited from earlier work

SMILES | IC50 ([1]; 24 h) | IC50 ([1]; 48 h) | IC50 ([1]; 72 h) | IC50 ([2]; WI-38, 24 h) | IC50 ([2]; WI-38, 48 h) | IC50 ([2]; WI-38, 72 h) | COX2 transcript expression level vs control ([6]; 24 h) | NFkB transcript expression level vs control ([7]; 24 h) | CASP3 transcript expression level vs control ([8]; 48 h) | CASP3 transcript expression level vs control ([8]; 72 h) | CASP7 transcript expression level vs control ([9]; 48 h) | CASP7 transcript expression level vs control ([9]; 72 h) | BCL-2 transcript expression level vs control [11] | migration of cancer cells [14] | other results
C/C(=C\CC[C@@H](C)[C@H]1CC[C@@]2(C)[C@@H]3CC[C@H]4C(C)(C)[C@@H](O)CC[C@@]45C[C@@]35CC[C@]12C)C(=O)O [Compound 2, mangiferolic acid] | 16 µg/mL (≈ 35.1 µM) | 12 µg/mL (≈ 26.2 µM) | 4.78 µg/mL (≈ 10.5 µM) | 22 µg/mL (≈ 48.3 µM) | 13.7 µg/mL (≈ 29.9 µM) | 11.6 µg/mL (≈ 25.4 µM) | upregulated | upregulated with significant increased | significant upregulation | increased in gene expression compared to control cells | significant upregulation | increased in gene expression compared to control cells | remained the same as in control cells | – | Q2 late apoptotic cells (annexin V+ PI+) ([3]; MF 15 μg/mL, listed as MF): slightly increased level of apoptotic cells; cell cycle arrest [4]: induced detectable levels of cell cycle arrest at the sub-G1 phase and S phase population; morphology of KATO-III cells ([5]; 15 μg/mL, 24 and 48 h): No significant change in the morphology; morphology of KATO-III cells ([5]; 30 μg/mL, 48 h, 100× magnification): lower density of cells; COX2 transcript expression level vs control ([6]; 48 h): significant upregulation; COX2 transcript expression level vs control ([6]; 72 h): increased in gene expression compared to control cells; NFkB transcript expression level vs control ([7]; 48 h): significant upregulation; NFkB transcript expression level vs control ([7]; 72 h): increased in gene expression compared to control cells; CTSB transcript expression level vs control ([10]; 48 h): significant upregulation; CTSB transcript expression level vs control ([10]; 72 h): only a slight increase compared to control cells; IC50 against LU-1 [12]: 13.33 µg/mL (≈ 29.2 µM); IC50 against MCF-7 [13]: 62.85 µg/mL (≈ 138 µM)
COc1cccc2c1C(=O)c1c(O)c3c(c(O)c1C2=O)C[C@@](O)(C(=O)CO)C[C@@H]3O[C@H]1C[C@H](N)[C@H](O)[C@H](C)O1 [Doxorubicin, doxorubicin, reference compound] | 1.55 µg/mL (≈ 2.85 µM) | 1.43 µg/mL (≈ 2.63 µM) | 0.56 µg/mL (≈ 1.03 µM) | 0.78 µg/mL (≈ 1.44 µM) | 0.09 µg/mL (≈ 0.166 µM) | 0.02 µg/mL (≈ 0.0368 µM) | no significant difference | no significant difference | significantly up-regulated | significantly up-regulated | significantly up-regulated | significantly up-regulated | slightly decreased (but not significant) | – | fold higher cytotoxicity than compounds 1 and 2 ([1]; both cancer and normal cell lines): > 5 fold; Q1 early apoptotic cells (annexin V+ PI−) ([3]; doxorubicin 1.14 μg/mL, 48 h): significantly enhanced level of early apoptosis; Q2 late apoptotic cells (annexin V+ PI+) ([3]; doxorubicin 1.14 μg/mL): significantly higher compared to the control (P < 0.01); morphology of KATO-III cells ([5]; 1.14 μg/mL, 72 h): clear loss of cell density; morphology of KATO-III cells ([5]; 1.14 μg/mL, after 48 h): cell shrinkage and blebbing; CASP7 transcript expression level vs control ([9]; 24 h): slightly increase
COc1c(O)cc2oc3cc(O)c(CC=C(C)C)c(O)c3c(=O)c2c1CC=C(C)C [alpha-mangostin] | – | – | – | – | – | – | – | – | – | – | – | – | – | inhibited the migration | –
CC(C)=CCc1c(O)cc2oc3cc(O)c(O)c(CC=C(C)C)c3c(=O)c2c1O [gamma-mangostin] | – | – | – | – | – | – | – | – | – | – | – | – | – | inhibited the migration | –
O=C1C[C@@H](c2ccccc2)Oc2cc(O)cc(O)c21 [pinocembrin] | – | – | – | – | – | – | – | – | – | – | – | – | – | – | cytotoxic activity [15]: 72.5%
O=c1c(O)c(-c2ccc(O)c(O)c2)oc2cc(O)cc(O)c12 [quercetin] | – | – | – | – | – | – | – | – | – | – | – | – | – | – | IC50 [16]: 160 µM
